{
  "source": "ChEMBL document CHEMBL3352716",
  "about": "(ACS Med Chem Lett, 2014)",
  "key": {"Bel-7402": {"system": "Bel-7402", "assay": "Selectivity index, ratio of IC50 for human L02 cells to ratio of IC50 for human Bel-7402 cells", "assay_type": "functional", "summary_of_the_method": "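Selectivity index is IC50 on normal L-02 liver cells divided by IC50 on Bel-7402 tumour cells. Both IC50 values come from MTT survival curves after 72 h exposure.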"}, "[1]": {"assay": "Antiproliferative activity against human Bel7402 cells assessed as growth inhibition after 72 hrs by MTT assay", "assay_type": "functional, cell-based", "details": "Bel-7402, 72 h", "summary_of_the_method": "(§1)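 MTT proliferation assay on human K562 leukaemia, MCF-7 breast adenocarcinoma, Bel-7402 hepatocellular carcinoma and MGC-803 gastric cancer cells. Drug exposure 72 h. IC50 is the concentration inhibiting 50% of cell growth. Means ± SD, n = 3.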"}, "MGC-803": {"system": "MGC-803", "assay": "Antiproliferative activity against human MGC803 cells assessed as growth inhibition after 72 hrs by MTT assay", "assay_type": "functional, cell-based", "details": "MGC-803, 72 h", "summary_of_the_method": "as §1"}, "MCF7": {"system": "MCF7", "assay": "Antiproliferative activity against human MCF7 cells assessed as growth inhibition after 72 hrs by MTT assay", "assay_type": "functional, cell-based", "details": "MCF7, 72 h", "summary_of_the_method": "as §1"}, "[2]": {"assay": "Anticancer activity against human Bel7402 cells assessed as growth inhibition by MTT assay", "assay_type": "functional, cell-based", "details": "Bel-7402", "summary_of_the_method": "(§2)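 Toxicity compared on human normal liver L-02 cells and human liver cancer Bel-7402 cells run side by side. Survival curves by MTT after 72 h treatment. IC50 is the concentration inhibiting 50% of cell growth.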"}, "K562": {"system": "K562", "assay": "Antiproliferative activity against human K562 cells assessed as growth inhibition after 72 hrs by MTT assay", "assay_type": "functional, cell-based", "details": "K562, 72 h", "summary_of_the_method": "as §1"}, "[3]": {"assay": "Cytotoxicity against human L02 cells by MTT assay", "assay_type": "cell-based", "summary_of_the_method": "as §2"}, "[4]": {"assay": "Anticancer activity against ABCB1-overexpressing human SW620/AD300 cells by MTT assay", "assay_type": "functional, cell-based", "details": "SW-620", "summary_of_the_method": "(§3)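 MTT cytotoxicity run on paired parental and transporter-overexpressing lines: SW620 vs ABCB1-overexpressing SW620/AD300, and NCI-H460 vs ABCG2-overexpressing NCI-H460/MX20. IC50 is the concentration inhibiting 50% of cell growth. Concentrations tested up to 100 μM.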"}, "[5]": {"assay": "Anticancer activity against ABCG2-overexpressing human NCI-H460/MX20 cells by MTT assay", "assay_type": "functional, cell-based", "summary_of_the_method": "as §3"}, "SW-620": {"system": "SW-620", "assay": "Anticancer activity against human SW620 cells by MTT assay", "assay_type": "functional, cell-based", "summary_of_the_method": "as §3"}, "NCI-H460": {"system": "NCI-H460", "assay": "Anticancer activity against human NCI-H460 cells by MTT assay", "assay_type": "functional, cell-based", "summary_of_the_method": "as §3"}},
  "data": [
    {"compound": "O=C(O)CCCc1ccc(N(CCCl)CCCl)cc1", "note": "[CHLORAMBUCIL]", "values": [
      {"measurement": "Ratio IC50", "setting": "Bel-7402", "value": 2.14},
      {"measurement": "IC50", "setting": "[1]", "value": 49.3, "unit": "µM"},
      {"measurement": "IC50", "setting": "MGC-803", "value": 134, "unit": "µM"},
      {"measurement": "IC50", "setting": "MCF7", "value": 80.5, "unit": "µM"},
      {"measurement": "IC50", "setting": "[2]", "value": 49.3, "unit": "µM"},
      {"measurement": "IC50", "setting": "K562", "value": 60.1, "unit": "µM"},
      {"measurement": "IC50", "setting": "[3]", "value": 106, "unit": "µM"}
    ]},
    {"compound": "C=C1C(=O)[C@]23[C@H](OC(=O)CCCC(=O)N[C@@H](Cc4ccc(N(CCCl)CCCl)cc4)C(=O)OC)[C@H]1CC[C@H]2[C@@]12CO[C@@]3(O)[C@@H](O)[C@@H]1C(C)(C)CC[C@@H]2O", "values": [
      {"measurement": "IC50", "setting": "[1]", "value": 7.91, "unit": "µM"},
      {"measurement": "IC50", "setting": "MGC-803", "value": 6.92, "unit": "µM"},
      {"measurement": "IC50", "setting": "MCF7", "value": 12.9, "unit": "µM"},
      {"measurement": "IC50", "setting": "K562", "value": 5.74, "unit": "µM"}
    ]},
    {"compound": "C=C1C(=O)[C@]23[C@H](OC(=O)CCCc4ccc(N(CCCl)CCCl)cc4)[C@H]1CC[C@H]2[C@@]12CO[C@@]3(O)[C@@H](O)[C@@H]1C(C)(C)CCC2=O", "values": [
      {"measurement": "IC50", "setting": "[1]", "value": 2.53, "unit": "µM"},
      {"measurement": "IC50", "setting": "MGC-803", "value": 3.95, "unit": "µM"},
      {"measurement": "IC50", "setting": "MCF7", "value": 2.25, "unit": "µM"},
      {"measurement": "IC50", "setting": "K562", "value": 2.37, "unit": "µM"}
    ]},
    {"compound": "C=C1C(=O)[C@]23[C@H](O)[C@H]1CC[C@H]2[C@@]12CO[C@]3(O)[C@@H](O)[C@@H]1C(C)(C)CC[C@@H]2O", "note": "[ORIDONIN]", "values": [
      {"measurement": "IC50", "setting": "[4]", "value": 4.67, "unit": "µM"},
      {"measurement": "Ratio IC50", "setting": "Bel-7402", "value": 2.38},
      {"measurement": "IC50", "setting": "[2]", "value": 7.48, "unit": "µM"},
      {"measurement": "IC50", "setting": "[5]", "value": 21.7, "unit": "µM"},
      {"measurement": "IC50", "setting": "SW-620", "value": 6.26, "unit": "µM"},
      {"measurement": "IC50", "setting": "NCI-H460", "value": 17.1, "unit": "µM"},
      {"measurement": "IC50", "setting": "[3]", "value": 17.8, "unit": "µM"}
    ]},
    {"compound": "C=C1C(=O)[C@]23[C@H](OC(=O)CCC(=O)N[C@@H](Cc4ccc(N(CCCl)CCCl)cc4)C(=O)OC)[C@H]1CC[C@H]2[C@@]12CO[C@@]3(O)[C@@H](O)[C@@H]1C(C)(C)CC[C@@H]2O", "values": [
      {"measurement": "IC50", "setting": "[4]", "value": 14.9, "unit": "µM"},
      {"measurement": "IC50", "setting": "[1]", "value": 8.35, "unit": "µM"},
      {"measurement": "IC50", "setting": "MGC-803", "value": 9.3, "unit": "µM"},
      {"measurement": "IC50", "setting": "MCF7", "value": 14.4, "unit": "µM"},
      {"measurement": "IC50", "setting": "[5]", "value": "> 100", "unit": "µM"},
      {"measurement": "IC50", "setting": "K562", "value": 9.01, "unit": "µM"},
      {"measurement": "IC50", "setting": "SW-620", "value": 14, "unit": "µM"},
      {"measurement": "IC50", "setting": "NCI-H460", "value": 28.4, "unit": "µM"}
    ]},
    {"compound": "C=C1C(=O)[C@]23[C@H](OC(=O)[C@H](Cc4ccc(N(CCCl)CCCl)cc4)NC=O)[C@H]1CC[C@H]2[C@@]12CO[C@@]3(O)[C@@H](O)[C@@H]1C(C)(C)CC[C@@H]2O", "values": [
      {"measurement": "IC50", "setting": "[1]", "value": 3.84, "unit": "µM"},
      {"measurement": "IC50", "setting": "MGC-803", "value": 7.1, "unit": "µM"},
      {"measurement": "IC50", "setting": "MCF7", "value": 14.6, "unit": "µM"},
      {"measurement": "IC50", "setting": "K562", "value": 7.03, "unit": "µM"}
    ]},
    {"compound": "C=C1C(=O)[C@]23[C@H](OC(=O)CCCc4ccc(N(CCCl)CCCl)cc4)[C@H]1CC[C@H]2[C@@]12CO[C@@]3(O)[C@@H](O)[C@@H]1C(C)(C)CC[C@@H]2O", "values": [
      {"measurement": "IC50", "setting": "[4]", "value": 2.28, "unit": "µM"},
      {"measurement": "Ratio IC50", "setting": "Bel-7402", "value": 6.73},
      {"measurement": "IC50", "setting": "[1]", "value": 1.43, "unit": "µM"},
      {"measurement": "IC50", "setting": "MGC-803", "value": 2.02, "unit": "µM"},
      {"measurement": "IC50", "setting": "MCF7", "value": 1.32, "unit": "µM"},
      {"measurement": "IC50", "setting": "[2]", "value": 1.43, "unit": "µM"},
      {"measurement": "IC50", "setting": "[5]", "value": 7.26, "unit": "µM"},
      {"measurement": "IC50", "setting": "K562", "value": 2.28, "unit": "µM"},
      {"measurement": "IC50", "setting": "SW-620", "value": 2.7, "unit": "µM"},
      {"measurement": "IC50", "setting": "NCI-H460", "value": 4.81, "unit": "µM"},
      {"measurement": "IC50", "setting": "[3]", "value": 9.62, "unit": "µM"}
    ]}
  ]
}
